Results on nine compounds are retold here after PMC9675722 (Cell chemical biology, 2022).

Like-named read-outs stand apart in the source and are kept apart here. A value given as a limit tells only on which side of the number the result lay.

Assay [1] deals with ERK5. As to conditions: read-out: reported IC50 for ERK5; ref Wang et al., 2018; cited from earlier work.
In assay [2] the test system is BRD4 and other members of the BET family proteins. To be noted: ref Wang et al., 2018; cited from earlier work.
In assay [3] the test system is MOLT4 cells. In words: CellTiter-Glo proliferation assay, MOLT4. The assay is classed as cell-based, Human. As to conditions: for EC50: read-out: anti-proliferative EC50.
Assay [4] deals with T1, ERK5 (Homo sapiens, UniProt Q13164). In words: KdELECT biochemical binding assay. To be noted: for binding affinity for ERK5 (in words): Table S1. The method in brief:
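Binding constants to ERK5 were determined in an outsourced KdELECT kinase binding assay from an 11-point dose–response curve.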

The subject of assay [5] is BT-474 cells. In words: CellTiter-Glo proliferation assay, BT-474. The format is cell-based, Human. As to conditions: for EC50: Homo sapiens, BT-474, 72 h, read-out: anti-proliferative EC50.
For assay [6], the system named is SNU-449 cells. The assay is described as follows: CellTiter-Glo proliferation assay, SNU-449. The format is cell-based, Human. To be noted: for EC50: Homo sapiens, SNU-449, 72 h, read-out: anti-proliferative EC50.
Assay [7] deals with panel of 468 kinases. The assay is described as follows: scanMAX KINOMEscan selectivity panel. The assay is classed as binding. As to conditions: 1 μM.
Assay [8] addresses T1, ERK5. The assay is described as follows: ERK5 degradation in MOLT4 cells. The assay is classed as cell-based. To be noted: for DC50: read-out: DC50 of ERK5 degradation, 5-hour treatment.
The target in assay [9] is BRD4 (Homo sapiens, UniProt O60885). In words: BRD4 immunoblot in MOLT4 cells. As to conditions: 5 hours. The format is cell-based. Put shortly:
(§1)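 MOLT4 cells (RPMI, 10% heat-inactivated FBS, pen-strep, 37 °C, 5% CO2) were exposed to test compound at a range of concentrations for 5 h. Lysis was in M-PER with protease and phosphatase inhibitors, and lysates were BCA-normalised. Samples were run on 4–12% Bis-Tris gels and blotted to nitrocellulose. ERK5, BRD4, AURKA and actin antibodies were applied overnight at 4 °C. Detection was by IRDye secondaries. Blots are representative of 2–3 biological replicates.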

The test system of assay [10] is MOLT4 cells. The assay is described as follows: global quantitative TMT MS proteomics in MOLT4 cells. The format is cell-based, Human. As to conditions: MOLT4, 250 nM, 5 hours. Put shortly: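 MOLT4 cells were treated for 5 h with test compound (250 nM, or 100 nM for one degrader) or DMSO (biological triplicate), then harvested by centrifugation. TMT-labelled tryptic peptides were analysed by LC-MS3 on an Orbitrap Fusion Lumos using a 190 min 6–27% acetonitrile gradient. Spectra were searched against Swissprot human. Proteins with ≥2 unique peptides were kept, and abundance relative to DMSO was computed by limma.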

Assay [11] concerns the target T2, AURKA (Homo sapiens, UniProt O14965).
T2 sequence (O14965 1-403): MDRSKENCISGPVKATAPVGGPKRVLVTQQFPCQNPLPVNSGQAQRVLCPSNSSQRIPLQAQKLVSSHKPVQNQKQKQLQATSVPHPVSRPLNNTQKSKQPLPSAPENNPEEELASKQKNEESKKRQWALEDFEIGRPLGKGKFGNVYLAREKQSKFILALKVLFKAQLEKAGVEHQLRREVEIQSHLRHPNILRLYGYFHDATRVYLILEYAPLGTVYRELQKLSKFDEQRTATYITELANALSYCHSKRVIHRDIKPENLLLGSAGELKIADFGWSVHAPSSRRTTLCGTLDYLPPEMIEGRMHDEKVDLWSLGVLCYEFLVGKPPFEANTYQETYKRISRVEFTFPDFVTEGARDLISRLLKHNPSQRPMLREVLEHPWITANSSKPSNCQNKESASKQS
In words: AURKA immunoblot in MOLT4 cells. The assay is classed as cell-based. As to conditions: 5 hours. The method in brief:
as §1

For assay [12], the system named is IL-8 secretion. The assay is described as follows: IL-8 ELISA, LPS-stimulated HUVECs. As to conditions: LPS 10 μg/mL 6 hours. The format is cell-based, Human. The method in brief:
(§2)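 HUVECs were seeded at 30,000–60,000 cells/well and pre-treated with test compound for 5 or 24 h. They were then stimulated with E. coli O111:B4 LPS at 10 μg/mL for 6 h. Secreted IL-6 or IL-8 in the supernatant was quantified by sandwich ELISA kits per the manufacturer. Statistics used two-way ANOVA with Bonferroni correction.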

Assay [13] relates to IL-6 secretion. In words: IL-6 ELISA, LPS-stimulated HUVECs. The format is cell-based, Human. As to conditions: LPS 10 μg/mL 6 hours. The method in brief:
as §2

Assay [14] deals with IL-6 stimulated MM.1S cells. In words: IL-6-induced MM.1S proliferation. The format is cell-based, Human. To be noted: 500 nM and 1 μM, 5 nM IL-6, 3d. Put shortly: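 MM.1S cells at 10,000 cells/well were pre-treated for 5 h with test compound at 500 nM or 1 μM. Recombinant human IL-6 (5 nM) was then added. After 72 h, proliferation was read by CellTiter-Glo. Data are mean with standard deviation of three biological replicates.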

T1 sequence (Q13164 whole entry): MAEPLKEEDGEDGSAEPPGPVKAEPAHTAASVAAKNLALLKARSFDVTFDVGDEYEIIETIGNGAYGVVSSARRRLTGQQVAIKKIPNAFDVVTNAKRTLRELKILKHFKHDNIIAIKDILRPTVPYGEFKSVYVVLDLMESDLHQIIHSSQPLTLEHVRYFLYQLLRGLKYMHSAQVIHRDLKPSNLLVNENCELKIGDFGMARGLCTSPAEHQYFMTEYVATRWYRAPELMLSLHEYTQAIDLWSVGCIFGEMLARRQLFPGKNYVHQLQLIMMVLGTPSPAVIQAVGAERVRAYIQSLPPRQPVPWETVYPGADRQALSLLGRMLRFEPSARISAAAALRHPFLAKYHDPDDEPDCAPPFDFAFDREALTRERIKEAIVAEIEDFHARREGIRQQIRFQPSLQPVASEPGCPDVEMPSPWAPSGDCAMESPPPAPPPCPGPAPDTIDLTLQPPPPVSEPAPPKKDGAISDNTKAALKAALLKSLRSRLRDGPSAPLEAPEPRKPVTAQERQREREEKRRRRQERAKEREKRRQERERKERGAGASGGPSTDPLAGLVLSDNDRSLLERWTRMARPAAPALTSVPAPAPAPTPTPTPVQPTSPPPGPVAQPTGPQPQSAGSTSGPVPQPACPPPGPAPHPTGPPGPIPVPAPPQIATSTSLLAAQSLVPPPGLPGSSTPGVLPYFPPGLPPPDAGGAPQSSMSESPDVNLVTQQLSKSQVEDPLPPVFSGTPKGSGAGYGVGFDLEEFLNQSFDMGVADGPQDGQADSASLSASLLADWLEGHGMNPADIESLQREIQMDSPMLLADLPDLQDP

On to `CCC(C)N1c2ccccc2C(=O)N(C)c2cnc(Nc3ccc(C(=O)N4CCC(N5CCN(C)CC5)CC4)cc3OC)nc21` (centres unmarked) [JWG-071], for which the IC50 in assay [1] was 0.088 µM. Besides, in [2], the “binding to off-target BET family proteins” value is listed as “significantly reduced affinity”. The concentration giving a half-maximal response (EC50) in assay [3] (MOLT4, 3 days) is 2.4 µM.

As for `CN1CCN(c2ccc3c(C4CCN(C(=O)c5ccc(OC(F)(F)F)cc5N)CC4)ncnc3c2)CC1` [INY-06-086, (2-amino-4-(trifluoromethoxy)phenyl)(4-(7-(4-methylpiperazin-1-yl)quinazolin-4-yl)piperidin-1-yl)methanone], the “binding affinity for ERK5 (in words)” value in [4] is reported as “high binding affinity”. For the same compound, the concentration giving a half-maximal response (EC50) in [5] and in assay [6] was above 20 µM each time. Moreover, in assay [7] (468 kinases), the “biochemical selectivity profile across the kinome” value is reported as “similarly selective for ERK5 as BAY-885”.

On to `CCC(C)N1c2ccccc2C(=O)N(C)c2cnc(Nc3ccc(C(=O)N4CCN(CCCCCC(=O)N[C@H](C(=O)N5C[C@H](O)C[C@H]5C(=O)N[C@@H](C)c5ccc(-c6scnc6C)cc5)C(C)(C)C)CC4)cc3)nc21` (stereo partly drawn) [INY-05-128, (2S,4R)-1-((2S)-2-(6-(4-(4-((11-(sec-butyl)-5-methyl-6-oxo-6,11-dihydro-5H-benzo[e]pyrimido[5,4-b][1,4]diazepin-2-yl)amino)benzoyl)piperazin-1-yl)hexanamido)-3,3-dimethylbutanoyl)-4-hydroxy-N-((S)-1-(4-(4-methylthiazol-5-yl)phenyl)ethyl)pyrrolidine-2-carboxamide], for which the “binding affinity for ERK5 (in words)” value in assay [4] is on record as “high binding affinities”. In addition, the DC50 in [8] turned out to be 0.281 µM. For the same compound, the BRD4 protein levels result in assay [9] is “no effect”. In assay [10], the “AURKA protein abundance, proteomics” value is listed as “induced downregulation” and the “ERK5 (MAPK7) protein abundance, proteomics” value is reported as “potent downregulation”. In [11], the AURKA protein levels entry is “validated through immunoblot analysis”. The EC50 in assay [3] (Homo sapiens, MOLT-4, 72 h) was determined as 1.1 µM.

For `Cc1ncsc1-c1ccc([C@H](C)NC(=O)[C@H]2C[C@H](O)CN2C(=O)[C@@H](NC(=O)CCCCCN2CCN(c3ccc4c(C5CCN(C(=O)c6ccc(OC(F)(F)F)cc6N)CC5)ncnc4c3)CC2)C(C)(C)C)cc1` [INY-06-089, (2R,4S)-1-((S)-2-(6-(4-(4-(1-(2-amino-4-(trifluoromethoxy)benzoyl)piperidin-4-yl)quinazolin-7-yl)piperazin-1-yl)hexanamido)-3,3-dimethylbutanoyl)-4-hydroxy-N-((S)-1-(4-(4-methylthiazol-5-yl)phenyl)ethyl)pyrrolidine-2-carboxamide], in assay [8] (5 hours, concentrations up to 5 μM), the ERK5 downregulation result was “unable to induce ERK5 downregulation”. For the same compound, the “IL-8 secretion upon LPS stimulation” value in assay [12] (5-hour pre-treatment) is reported as “no effect”. In addition, the EC50 in assay [5] and in [6] was above 20 µM throughout. In addition, the potential off-target kinases entry in [7] is “also inhibits the same kinases”. Moreover, in [13] (5-hour pre-treatment), the “IL-6 secretion upon LPS stimulation” value is listed as “no effect”.

In assay [4], `CN1CCN(c2cnc3c(C4CCN(C(=O)c5ccc(OC(F)(F)F)cc5N)CC4)ncnc3c2)CC1` [BAY-885] had a dissociation constant Kd of 0.001 µM. Also, the “IL-8 secretion upon LPS stimulation” value in assay [12] (5-hour pre-treatment) and in assay [12] (24-hour pre-treatment) was “no effect” throughout. Moreover, in [14], the “effect on IL-6-induced proliferation” value was “no effect”. The half-maximal effective concentration (EC50) in assay [5] was above 20 µM; in assay [6] it was above 20 µM; in assay [3] (Homo sapiens, MOLT-4, 72 h), above 10 µM. In addition, the “IL-6 secretion upon LPS stimulation” value in [13] (5-hour pre-treatment) and in [13] (24-hour pre-treatment) was “no effect” each time.

On to `CCOc1cc(C(=O)N2CCC(N3CCN(C)CC3)CC2)ccc1Nc1ncc2c(n1)N(S(C)(=O)=O)c1ccccc1C(=O)N2C` [AX15836, reference compound], for which the “effect on IL-6-induced proliferation” value in assay [14] is “no effect”. In addition, the EC50 in assay [5] is above 20 µM; in [6], above 20 µM; in assay [3] (Homo sapiens, MOLT-4, 72 h), above 10 µM.

Consider `CCOc1cc(N2CCC(O)CC2)ccc1Nc1ncc2c(n1)N(C)c1ccccc1C(=O)N2C` [XMD8-92], for which the “IL-8 secretion upon LPS stimulation” value is reported as “reduced” in assay [12] (5-hour pre-treatment) and “significantly reduced” in assay [12] (24-hour pre-treatment). Besides, the “IL-6 secretion upon LPS stimulation” value in assay [13] (5-hour pre-treatment) is on record as “reduced”; in assay [13] (24-hour pre-treatment) it was “significantly reduced”.

With `Cc1ncsc1-c1ccc([C@H](C)NC(=O)[C@@H]2C[C@@H](O)CN2C(=O)[C@@H](NC(=O)CCCCCN2CCN(C(=O)c3ccc(Nc4ncc5c(n4)N(C4CCCC4)c4ccccc4C(=O)N5C)cc3)CC2)C(C)(C)C)cc1` [INY-05-091, (2S,4R)-1-((S)-2-(6-(4-(4-((11-cyclopentyl-5-methyl-6-oxo-6,11-dihydro-5H-benzo[e]pyrimido[5,4-b][1,4]diazepin-2-yl)amino)benzoyl)piperazin-1-yl)hexanamido)-3,3-dimethylbutanoyl)-4-hydroxy-N-((S)-1-(4-(4-methylthiazol-5-yl)phenyl)ethyl)pyrrolidine-2-carboxamide], the “binding affinity for ERK5 (in words)” value in [4] was “high binding affinities”. Moreover, the DC50 in [8] was found to be 0.167 µM. In [9], the BRD4 protein levels entry was “potent BRD4 degradation”. Also, in assay [10], the “AURKA protein abundance, proteomics” value is given as “induced downregulation”; the “BRD3 and BRD4 protein abundance, proteomics” value is “additional downregulated targets”; the “ERK5 (MAPK7) protein abundance, proteomics” value was “potent downregulation”. The AURKA protein levels entry in assay [11] is “validated through immunoblot analysis”. The “anti-proliferative activity (in words)” value in [3] (MOLT4, 3 days) is recorded as “potent anti-proliferative activities”.

Consider `CCOc1cc(C(=O)N2CCC(N3CCN(C)CC3)CC2)ccc1Nc1ncc2c(n1)N(C1CCCC1)c1ccccc1C(=O)N2C` [XMD17-109], for which the “IL-8 secretion upon LPS stimulation” value is on record as “reduced” in assay [12] (5-hour pre-treatment) and “significantly reduced” in assay [12] (24-hour pre-treatment). Also, the “binding to off-target BET family proteins” value in [2] was “binds to and inhibits BRD4 and other members of the BET family proteins”. Besides, the “anti-proliferative effect (in words)” value in [5] (BT-474, 3d treatment) is given as “the only compound to display anti-proliferative effects”; in assay [6] (SNU-449, 3d treatment) it was “the only compound to display anti-proliferative effects”. For the same compound, the “IL-6 secretion upon LPS stimulation” value was “reduced” in assay [13] (5-hour pre-treatment) and “significantly reduced” in assay [13] (24-hour pre-treatment). Besides, the “anti-proliferative activity (in words)” value in assay [3] (MOLT4, 3 days) is reported as “potent anti-proliferative activities”.
